In one experiment the test system is Calf thymus DNA. The experiment in a line: Binding affinity towards calf thymus DNA, at pH 5. In kind it is nucleic-acid assay. The note with it: Bos taurus. A digest of the protocol: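 Affinity for sonicated calf thymus DNA determined by ethidium bromide competition by fluorescence. Four cells were run together: buffer, DNA (1.5 μg/mL), and drug at 3 and 6 μg/mL plus DNA. Ethidium bromide (50 μg/mL of buffer) was added in aliquots, and apparent constants were derived from Scatchard plots of competition. Where a ligand fluoresces strongly when bound, direct fluorometric titration was used instead.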

The subject of experiment [1] is L1210. The experiment in a line: Inhibitory activity against L1210 cell culture. The class given is functional. The conditions noted are these: Mus musculus, read-out: ED50 (the source's name). In short, it runs like this: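 L1210 cells in exponential growth (1 × 10⁵/mL) were held for 24 h at 37 °C in RPMI 1640 with 10% fetal calf serum across a range of drug concentrations. Total cells were counted electronically. Duplicate treated cultures were expressed as a percentage of triplicate untreated controls. ED50 came from linear regression of percent residual cells against concentration on a semilog scale.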

Experiment [2] has as its system L1210. The experiment in a line: Dose required to inhibit the cloning efficiency to a factor of 0.37 after 24-h exposure to the drug. The note with it: Mus musculus, L1210, 24 h. The class given is functional. A digest of the protocol: (§1)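 Exponentially growing L1210 cells (1 × 10⁵/mL) in RPMI 1640 with 10% fetal calf serum were exposed to the drug for 24 h at 37 °C. They were then diluted to 250 and 500 cells/mL and plated in Noble agar. After 14 days at 37 °C in 5% CO2, colonies >0.2 mm were counted, in triplicate per concentration. CE37 (cloning efficiency reduced to 0.37) was read from dose-response curves.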

Experiment [3] has as its system L1210. Briefly: Dose required to inhibit the cloning efficiency to a factor of 0.37 after 24-h exposure to the drug in L1210 cell. The class given is functional. The note with it: Mus musculus, L1210, 24 h. In short, it runs like this:
as §1

Among the data in ChEMBL document CHEMBL1123435, “Synthesis of 11H-pyridocarbazoles and derivatives. Comparison of their DNA binding and antitumor activity with those of 6H- and 7H-pyridocarbazoles” (1986) are K app, EC50 and EC37 values, retold here.

The molecule `C[n+]1ccc2c(ccc3c4ccccc4[nH]c23)c1.[I-]` had a K app in the experiment with Calf thymus DNA of 20000 M⁻¹. For the same molecule, the EC50 in the experiment with L1210 [1] is above 1 µg/mL. In the experiment on L1210 [2], this molecule returned an EC37 above 1 µg/mL.
As for `Cl.Oc1ccc2[nH]c3c(ccc4cccnc43)c2c1`, the K app in the experiment on Calf thymus DNA was 20000 M⁻¹. Besides, the EC50 in the experiment on L1210 [1] was above 1 µg/mL. The same molecule displayed an EC37 in the experiment on L1210 [2] above 1 µg/mL.
`CC(=O)[O-].Cc1c2cc[n+](C)cc2c(C)c2c1[nH]c1ccc(O)cc12` [ELLIPTINIUM ACETATE] had a K app in the experiment on Calf thymus DNA of 1.3e+06 M⁻¹. Further, the EC50 with L1210 [1] was found to be 0.06 µg/mL. The same molecule gave an EC37 in the experiment with L1210 [2] of 0.013 µg/mL.
Turning to `C[n+]1cccc2c3[nH]c4ccccc4c3ccc21.[I-]`, the K app with Calf thymus DNA was found to be 10000 M⁻¹. Further, in the experiment with L1210 [1], the EC50 was above 1 µg/mL. Further, the EC37 with L1210 [2] was above 1 µg/mL.
In the experiment on Calf thymus DNA, `COc1ccc2[nH]c3c(ccc4cccnc43)c2c1` returned a K app of 100000 M⁻¹.
On to `COc1ccc2[nH]c3ccc4cc[n+](C)cc4c3c2c1.[I-]`, for which the K app with Calf thymus DNA stood at 300000 M⁻¹. The EC50 with L1210 [1] stood at 0.38 µg/mL.
For the molecule `Cc1cc2c3cc(O)ccc3[nH]c2c2c[n+](C)ccc12.[I-]`, the K app in the experiment with Calf thymus DNA was 1e+06 M⁻¹. Also, in the experiment on L1210 [1], the EC50 is above 1 µg/mL. In the experiment with L1210 [2], this molecule returned an EC37 above 1 µg/mL.
Molecule `COc1ccc2[nH]c3c4c[n+](C)ccc4c(C)cc3c2c1` yielded a K app in the experiment on Calf thymus DNA of 100000 M⁻¹.
For the molecule `C[n+]1ccc2ccc3[nH]c4ccc(O)cc4c3c2c1.[I-]`, in the experiment on Calf thymus DNA, the K app is 180000 M⁻¹. Moreover, the EC50 in the experiment on L1210 [1] is 0.12 µg/mL.
`CC(=O)[O-].Cc1c2cc[n+](C)cc2c(C)c2c1[nH]c1ccccc12` gave a K app in the experiment on Calf thymus DNA of 230000 M⁻¹. The EC50 with L1210 [1] is 0.544 µg/mL. In addition, the EC37 in the experiment with L1210 [3] stood at 0.4 µg/mL.
For `C[n+]1cccc2c3[nH]c4ccc(O)cc4c3ccc21.[I-]`, in the experiment on Calf thymus DNA, the K app came to 100000 M⁻¹. In addition, in the experiment on L1210 [1], the EC50 is above 1 µg/mL. In the experiment with L1210 [2], this molecule gave an EC37 above 1 µg/mL.
`COc1ccc2[nH]c3c(ccc4c3ccc[n+]4C)c2c1` registered a K app in the experiment on Calf thymus DNA of 60000 M⁻¹.
In the experiment with Calf thymus DNA, `c1cnc2c(c1)ccc1c3ccccc3[nH]c12` returned a K app of 100000 M⁻¹.
In the experiment on Calf thymus DNA, `Cc1cc2c3ccccc3[nH]c2c2c[n+](C)ccc12.[I-]` gave a K app of 100000 M⁻¹. Besides, the EC50 in the experiment with L1210 [1] was above 1 µg/mL. For the same molecule, the EC37 with L1210 [2] was above 1 µg/mL.
In the experiment on Calf thymus DNA, `COc1ccc2[nH]c3c4cc[n+](C)cc4ccc3c2c1.[I-]` returned a K app of 25000 M⁻¹. Also, in the experiment with L1210 [1], the EC50 is above 1 µg/mL. Besides, in the experiment with L1210 [2], the EC37 is above 1 µg/mL.
